Experiments:
Assay type in all cases: functional, cell-based
MCF7 = test: Cytotoxicity against human MCF7 cells after 3 days by MTT assay; settings: MCF7, 72 h
In short: (§1)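 Cells kept in RPMI-1640 with 10% calf serum. Exponentially growing cells seeded at 4 × 10⁴ cells/mL, then medium replaced with fresh medium holding test compound (controls got solvent only). After incubation, MTT added for a further 4 h at 37 °C and formazan dissolved in DMSO. Read by OD. %inhibition = (OD control − OD test)/OD control × 100. Compounds giving ≥70% inhibition in a one-dose prescreen were serially diluted (0.06–0.002 range) for IC50.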

HeLa = test: Cytotoxicity against human HeLa cells after 3 days by MTT assay; settings: 72 h; in short: as §1
HepG2 = test: Cytotoxicity against human HepG2 cells after 3 days by MTT assay; settings: HepG2, 72 h; in short: as §1

Row | SMILES | IC50 (MCF7) [µM] | IC50 (HeLa) [µM] | IC50 (HepG2) [µM]
1 | Cc1ccc2nc(C)n(NC(=O)/C(C#N)=N/Nc3ccccc3)c(=O)c2c1 | 19 | 79 | 12
2 | Cc1ccc2nc(C)n(NC(=O)/C(C#N)=N/Nc3ccc(S(N)(=O)=O)cc3)c(=O)c2c1 | 9 | 12 | 9
3 | Cc1ccc2nc(C)n(-n3c(N)c(C#N)c(-c4ccccc4)c(C#N)c3=O)c(=O)c2c1 | 8 | 5 | 10
4 | Cc1ccc2nc(C)n(NC(=O)/C(C#N)=C/c3ccccc3)c(=O)c2c1 | 9 | 13 | 14
5 | Cc1ccc2nc(C)n(NC(=O)/C(C#N)=C/c3ccc([N+](=O)[O-])cc3)c(=O)c2c1 | 12 | 15 | 10
6 | Cc1ccc2nc(C)n(NC(=O)CC#N)c(=O)c2c1 | 40 | 30 | 55
7 | Cc1ccc2nc(C)n(NC(=O)c3sc(N)c(C#N)c3N)c(=O)c2c1 | 10 | 15 | 15
8 | CCOC(=O)c1c(N)sc(C(=O)Nn2c(C)nc3ccc(C)cc3c2=O)c1N | 16 | 23 | 22
9 | Cc1ccc2nc(C)n(NC(=O)/C(C#N)=C/c3ccc(Cl)cc3)c(=O)c2c1 | 12 | 12 | 9
10 | Cc1ccc2nc(C)n(NC(=O)/C(C#N)=C/c3cccc(O)c3)c(=O)c2c1 | 15 | 14 | 14
11 | Cc1ccc2nc(C)n(-n3c(N)cc(N)c(C#N)c3=O)c(=O)c2c1 | 10 | 15 | 17
12 | Cc1ccc2nc(C)n(NC(=O)c3sc4c(c3N)CCCC4)c(=O)c2c1 | 18 | 31 | 22
13 | Cc1ccc2nc(C)n(NC(=O)c3sc(=S)n(-c4ccccc4)c3N)c(=O)c2c1 | 13 | 35 | 27
14 | COc1cccc2c1C(=O)c1c(O)c3c(c(O)c1C2=O)C[C@@](O)(C(=O)CO)C[C@@H]3O[C@H]1C[C@H](N)[C@H](O)[C@H](C)O1 [DOXORUBICIN] |  | 8 | 9
15 | Cc1ccc2nc(C)n(NC(=O)/C(C#N)=C/c3ccc(O)c(O)c3)c(=O)c2c1 | 8 | 8 | 8
16 | Cc1ccc2nc(C)n(NC(=O)c3sc(=S)n(Cc4ccccc4)c3N)c(=O)c2c1 | 10 | 26 | 32
17 | Cc1ccc(/C=C(\C#N)C(=O)Nn2c(C)nc3ccc(C)cc3c2=O)cc1 | 10 | 9 | 12
18 | Cc1ccc2nc(C)n(NC(=O)c3cc4ccccc4oc3=N)c(=O)c2c1 | 17 | 38 | 23
19 | Cc1ccc2nc(C)n(-n3c(O)cc(N)c(C#N)c3=O)c(=O)c2c1 | 26 | 45 | 41
20 | Cc1ccc2nc(C)n(NC(=O)/C(C#N)=C/c3ccc(O)cc3)c(=O)c2c1 | 14 | 13 | 13
21 | CCOC(=O)c1c(-c2ccccc2)c(C#N)c(=O)n(-n2c(C)nc3ccc(C)cc3c2=O)c1N | 17 | 21 | 52

Source: ChEMBL document CHEMBL2034831, “Quinazoline-tyrphostin as a new class of antitumor agents, molecular properties prediction, synthesis and biological testing” (Eur J Med Chem, 2012)
